Assays:
[1] = Intrinsic clearance in dog hepatocytes; type: ADME, cell-based, Canis lupus familiaris, Hepatocyte
[2] = Passive permeability in MDCK2-MDR1 cells transduced with BacMam2-BCRP at 3 uM after 90 mins by Transwell assay; type: ADME, cell-based, Canis lupus familiaris, MDCK-MDR1; conditions: dog; read-out: permeability
In short: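 MDCKII-MDR1 cells transduced with BacMam2-BCRP and grown in Transwells. Compound at 3 μM, in duplicate, was incubated 90 min A→B (and B→A) with and without GF120918 (5 μM, dual P-gp/BCRP inhibitor). Passive permeability (Pexact, nm/s) was calculated by an equation from earlier work. The permeability ratio is A→B permeability with GF120918 over A→B permeability without it.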

[3] = Fraction unbound in Han-Wistar SOA rat model brain at 2 mg/kg administered via oral gavage by UPLC/MS/MS analysis; type: ADME, organism-based
[4] = Fraction unbound in Han-Wistar SOA rat model blood at 2 mg/kg administered via oral gavage by UPLC/MS/MS analysis; type: ADME, organism-based
[5] = tested on: Blood; experiment: Dose normalized AUC (0 to 7 hrs) in Han-Wistar SOA rat model blood at 2 mg/kg administered via oral gavage by UPLC/MS/MS analysis; type: ADME, organism-based; conditions: in vivo
In short: (§1)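 Male Han-Wistar rats were given 2 mg/kg by oral gavage as a suspension in DMSO:1% methylcellulose (1:99). Blood (cardiac puncture, EDTA-K2, under isoflurane) and brains were collected at 0.25–7 h. Brain was homogenised in 3-fold PBS, samples were protein-precipitated and quantified by UPLC/MS/MS.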

[6] = tested on: Brain; experiment: Dose normalized AUC (0 to 7 hrs) in Han-Wistar SOA rat model brain at 2 mg/kg administered via oral gavage by UPLC/MS/MS analysis; type: ADME, organism-based; conditions: in vivo; in short: as §1
[7] = Ratio of brain dose normalized AUC (0 to 7 hrs) to […] dose normalized AUC (0 to 7 hrs), Kp of the compound in Han-Wistar SOA rat model at 2 mg/kg administered via oral gavage by UPLC/MS/MS analysis; type: ADME, organism-based
In short: (§2)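 Male Han-Wistar rats given a single 2 mg/kg oral gavage as a suspension in DMSO:1% methylcellulose (1:99). Blood was taken by cardiac puncture under isoflurane at 0.25–7 h, diluted 1:3 with water, and brains were homogenized in 3-fold PBS. Samples were extracted by acetonitrile protein precipitation and quantified by UPLC/MS/MS. Kp = brain DNAUC0-7h/blood DNAUC0-7h; Kp,uu = Kp×Fu,br/Fu,bl.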

[8] = Unbound brain-to-blood concentration ratio in Han-Wistar SOA rat model at 2 mg/kg administered via oral gavage by UPLC/MS/MS analysis; type: ADME, organism-based; conditions: read-out: K(p,uu,brain); in short: as §2
[9] = Volume of distribution at steady state in Wistar rat at 0.98 mg/kg, iv measured up to 4 hrs post dose; type: ADME, organism-based; conditions: in vivo, read-out: Vdss
[10] = Tmax in Wistar rat at 2.41 mg/kg, po measured up to 4 hrs post dose; type: ADME, organism-based; conditions: in vivo
[11] = Cmax in Wistar rat at 2.41 mg/kg, po measured up to 4 hrs post dose; type: ADME, organism-based; design: dose 2.41 mg/kg, route oral; conditions: in vivo
[12] = Oral bioavailability in Wistar rat at 2.41 mg/kg measured up to 4 hrs after dose; type: ADME, organism-based; conditions: in vivo
[13] = Elimination half life in dog at 0.85 mg/kg, iv measured up to 4 hrs post dose; type: ADME, organism-based, Canis lupus familiaris; conditions: in vivo, read-out: beta t1/2 (converted)
[14] = tested on: Canis familiaris; experiment: Dose normalized AUC (0 to infinity) in dog at 0.85 mg/kg, iv measured up to 4 hrs post dose; type: ADME, organism-based, Canis lupus familiaris; conditions: in vivo
[15] = Tmax in dog at 1.29 mg/kg, po measured up to 4 hrs post dose; type: ADME, organism-based, Canis lupus familiaris; conditions: in vivo
[16] = tested on: Canis familiaris; experiment: Dose normalized AUC (0 to infinity) in dog at 1.29 mg/kg, po measured up to 4 hrs post dose; type: ADME, organism-based, Canis lupus familiaris; conditions: in vivo
[17] = Oral bioavailability in dog at 1.29 mg/kg measured up to 4 hrs after dose; type: ADME, organism-based, Canis lupus familiaris; conditions: in vivo
[18] = target: T1, C-C chemokine receptor type 3 (Homo sapiens, UniProt P51677); experiment: Agonist activity at CCR3 (unknown origin)
In short: (§3)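 β-arrestin assays run in both agonist and antagonist modes across a panel of 18 CXC and CC chemokine receptors.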

[19] = target: T2, C-C chemokine receptor type 5 (Homo sapiens, UniProt P51681); experiment: Agonist activity at CCR5 (unknown origin); in short: as §3
[20] = target: C-C chemokine receptor type 6 (Homo sapiens, UniProt P51684); experiment: Agonist activity at CCR6 (unknown origin); in short: as §3
[21] = target: C-C chemokine receptor type 9 (Homo sapiens, UniProt P51686); experiment: Agonist activity at CCR9 (unknown origin); in short: as §3
[22] = target: T3, C-X-C chemokine receptor type 1 (Homo sapiens, UniProt P25024); experiment: Agonist activity at CXCR1 (unknown origin)
In short: (§4)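 Part of an 18-receptor CXC/CC chemokine receptor panel, each receptor run in β-arrestin recruitment assays in both agonist and antagonist modes.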

[23] = target: C-X-C chemokine receptor type 3 (Homo sapiens, UniProt P49682); experiment: Agonist activity at CXCR3 (unknown origin); in short: as §3
[24] = target: T4, C-X-C chemokine receptor type 6 (Homo sapiens, UniProt O00574); experiment: Agonist activity at CXCR6 (unknown origin); in short: as §3
[25] = target: C-C chemokine receptor type 2 (Homo sapiens, UniProt P41597); experiment: Antagonist activity at CCR2 (unknown origin); in short: as §3
[26] = target: T1, C-C chemokine receptor type 3; experiment: Antagonist activity at CCR3 (unknown origin); in short: as §3
[27] = target: C-C chemokine receptor type 4 (Homo sapiens, UniProt P51679); experiment: Antagonist activity at CCR4 (unknown origin); in short: as §3
[28] = target: T2, C-C chemokine receptor type 5; experiment: Antagonist activity at CCR5 (unknown origin); in short: as §3
[29] = target: C-C chemokine receptor type 8 (Homo sapiens, UniProt P51685); experiment: Antagonist activity at CCR8 (unknown origin); in short: as §3
[30] = target: T3, C-X-C chemokine receptor type 1; experiment: Antagonist activity at CXCR1 (unknown origin); in short: as §4
[31] = target: C-X-C chemokine receptor type 4 (Homo sapiens, UniProt P61073); experiment: Antagonist activity at CXCR4 (unknown origin); in short: as §3
[32] = target: C-X-C chemokine receptor type 5 (Homo sapiens, UniProt P32302); experiment: Antagonist activity at CXCR5 (unknown origin); in short: as §3
[33] = target: T4, C-X-C chemokine receptor type 6; experiment: Antagonist activity at CXCR6 (unknown origin); in short: as §3
[34] = target: Atypical chemokine receptor 3 (Homo sapiens, UniProt P25106); experiment: Antagonist activity at CXCR7 (unknown origin); in short: as §3
[35] = target: C-X-C chemokine receptor type 2 (Mus musculus, UniProt P35343); experiment: Antagonist activity at CXCR2 in C57 mouse whole blood assessed as inhibition of GROalpha-stimulated CD11b upregulation preincubated for 2 hr followed by GROalpha stimulation measured after 10 mins by FITC-staining based FACS analysis
Sequence of C-X-C chemokine receptor type 2 (P35343 whole entry): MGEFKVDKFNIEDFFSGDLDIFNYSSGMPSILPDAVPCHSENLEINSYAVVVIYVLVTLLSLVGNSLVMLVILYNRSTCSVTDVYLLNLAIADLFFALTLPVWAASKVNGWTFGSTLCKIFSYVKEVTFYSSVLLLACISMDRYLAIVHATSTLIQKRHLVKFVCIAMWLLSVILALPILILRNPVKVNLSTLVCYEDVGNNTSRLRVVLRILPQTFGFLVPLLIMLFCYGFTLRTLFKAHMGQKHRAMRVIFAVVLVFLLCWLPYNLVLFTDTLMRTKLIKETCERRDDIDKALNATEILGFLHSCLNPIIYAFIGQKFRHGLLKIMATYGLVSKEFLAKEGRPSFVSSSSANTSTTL

T1 sequence (P51677 whole entry): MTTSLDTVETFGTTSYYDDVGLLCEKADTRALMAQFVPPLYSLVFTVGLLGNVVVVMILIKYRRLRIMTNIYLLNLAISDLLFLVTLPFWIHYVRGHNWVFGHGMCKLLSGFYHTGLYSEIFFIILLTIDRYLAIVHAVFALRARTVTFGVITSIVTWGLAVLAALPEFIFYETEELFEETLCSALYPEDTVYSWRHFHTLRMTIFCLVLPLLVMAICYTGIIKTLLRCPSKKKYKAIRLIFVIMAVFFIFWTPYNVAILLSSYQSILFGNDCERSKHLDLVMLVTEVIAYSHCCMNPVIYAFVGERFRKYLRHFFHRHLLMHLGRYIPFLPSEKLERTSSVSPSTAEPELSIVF
T2 sequence (P51681 whole entry): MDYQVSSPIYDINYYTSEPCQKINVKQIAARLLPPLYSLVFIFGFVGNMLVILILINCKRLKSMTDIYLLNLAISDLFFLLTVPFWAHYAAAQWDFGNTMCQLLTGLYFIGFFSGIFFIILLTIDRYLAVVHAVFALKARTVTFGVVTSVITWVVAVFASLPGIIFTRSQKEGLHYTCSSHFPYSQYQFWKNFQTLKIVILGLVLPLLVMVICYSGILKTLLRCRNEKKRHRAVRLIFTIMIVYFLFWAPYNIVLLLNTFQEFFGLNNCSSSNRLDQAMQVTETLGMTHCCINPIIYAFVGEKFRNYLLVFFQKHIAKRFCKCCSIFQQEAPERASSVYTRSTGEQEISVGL
T3 sequence (P25024 whole entry): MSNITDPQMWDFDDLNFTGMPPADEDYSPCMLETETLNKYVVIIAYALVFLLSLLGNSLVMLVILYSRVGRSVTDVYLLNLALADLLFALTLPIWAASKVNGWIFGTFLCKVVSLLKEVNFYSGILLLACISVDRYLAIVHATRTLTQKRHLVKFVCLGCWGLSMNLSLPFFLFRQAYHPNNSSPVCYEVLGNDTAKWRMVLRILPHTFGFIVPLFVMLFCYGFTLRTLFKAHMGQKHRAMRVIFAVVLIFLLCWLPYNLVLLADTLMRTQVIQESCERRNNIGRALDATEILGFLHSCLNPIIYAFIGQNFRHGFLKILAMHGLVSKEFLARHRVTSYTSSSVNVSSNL
T4 sequence (O00574 whole entry): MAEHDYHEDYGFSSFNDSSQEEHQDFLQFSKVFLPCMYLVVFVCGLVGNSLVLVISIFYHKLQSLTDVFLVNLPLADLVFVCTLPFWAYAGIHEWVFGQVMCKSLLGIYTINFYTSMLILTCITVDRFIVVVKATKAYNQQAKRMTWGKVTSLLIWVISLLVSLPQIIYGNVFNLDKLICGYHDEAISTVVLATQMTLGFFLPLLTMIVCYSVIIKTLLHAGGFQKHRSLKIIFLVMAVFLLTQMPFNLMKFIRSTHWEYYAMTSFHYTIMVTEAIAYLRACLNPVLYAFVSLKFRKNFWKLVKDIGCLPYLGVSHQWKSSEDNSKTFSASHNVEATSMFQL
Sequence of C-C chemokine receptor type 8 (P51685 whole entry): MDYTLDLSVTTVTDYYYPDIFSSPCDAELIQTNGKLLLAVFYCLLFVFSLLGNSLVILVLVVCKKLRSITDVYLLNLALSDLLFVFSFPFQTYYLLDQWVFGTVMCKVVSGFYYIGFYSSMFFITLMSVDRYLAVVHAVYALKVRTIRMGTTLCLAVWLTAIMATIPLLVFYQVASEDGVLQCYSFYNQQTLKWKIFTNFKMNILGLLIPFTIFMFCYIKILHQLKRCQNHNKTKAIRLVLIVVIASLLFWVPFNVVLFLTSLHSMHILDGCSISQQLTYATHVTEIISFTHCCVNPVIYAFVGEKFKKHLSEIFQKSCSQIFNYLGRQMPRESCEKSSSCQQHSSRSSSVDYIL
Sequence of C-X-C chemokine receptor type 5 (P32302 whole entry): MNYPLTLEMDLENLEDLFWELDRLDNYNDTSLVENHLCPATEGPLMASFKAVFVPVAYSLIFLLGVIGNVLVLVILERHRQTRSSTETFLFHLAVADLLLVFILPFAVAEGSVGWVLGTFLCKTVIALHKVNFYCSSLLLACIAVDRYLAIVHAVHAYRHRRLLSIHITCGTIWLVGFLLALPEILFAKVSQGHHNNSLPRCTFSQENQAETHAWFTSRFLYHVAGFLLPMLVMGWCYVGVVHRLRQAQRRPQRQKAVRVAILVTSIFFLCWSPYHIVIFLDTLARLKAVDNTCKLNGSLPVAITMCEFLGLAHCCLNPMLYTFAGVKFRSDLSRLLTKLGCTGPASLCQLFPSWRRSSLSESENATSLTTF
Sequence of Atypical chemokine receptor 3 (P25106 whole entry): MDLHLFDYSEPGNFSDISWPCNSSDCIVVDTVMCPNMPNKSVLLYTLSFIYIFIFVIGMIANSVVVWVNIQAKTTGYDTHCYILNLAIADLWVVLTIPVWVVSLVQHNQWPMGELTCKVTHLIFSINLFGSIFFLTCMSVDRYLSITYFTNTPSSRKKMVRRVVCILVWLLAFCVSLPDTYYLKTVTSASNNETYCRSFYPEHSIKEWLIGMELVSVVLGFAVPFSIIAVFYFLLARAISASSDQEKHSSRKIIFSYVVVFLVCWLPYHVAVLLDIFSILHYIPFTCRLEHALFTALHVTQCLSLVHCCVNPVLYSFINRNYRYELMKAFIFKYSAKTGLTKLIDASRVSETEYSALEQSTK
Sequence of C-C chemokine receptor type 4 (P51679 whole entry): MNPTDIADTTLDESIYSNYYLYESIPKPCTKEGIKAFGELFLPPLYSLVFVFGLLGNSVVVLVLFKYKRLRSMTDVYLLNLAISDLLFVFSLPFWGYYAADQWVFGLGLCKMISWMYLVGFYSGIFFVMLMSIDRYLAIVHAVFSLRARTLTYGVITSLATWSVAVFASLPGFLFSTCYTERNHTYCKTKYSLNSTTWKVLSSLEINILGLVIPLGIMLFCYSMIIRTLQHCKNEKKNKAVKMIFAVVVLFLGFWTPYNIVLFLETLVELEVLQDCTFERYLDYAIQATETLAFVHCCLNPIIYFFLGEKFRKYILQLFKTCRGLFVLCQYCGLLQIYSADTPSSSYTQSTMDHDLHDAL
Sequence of C-X-C chemokine receptor type 4 (P61073 whole entry): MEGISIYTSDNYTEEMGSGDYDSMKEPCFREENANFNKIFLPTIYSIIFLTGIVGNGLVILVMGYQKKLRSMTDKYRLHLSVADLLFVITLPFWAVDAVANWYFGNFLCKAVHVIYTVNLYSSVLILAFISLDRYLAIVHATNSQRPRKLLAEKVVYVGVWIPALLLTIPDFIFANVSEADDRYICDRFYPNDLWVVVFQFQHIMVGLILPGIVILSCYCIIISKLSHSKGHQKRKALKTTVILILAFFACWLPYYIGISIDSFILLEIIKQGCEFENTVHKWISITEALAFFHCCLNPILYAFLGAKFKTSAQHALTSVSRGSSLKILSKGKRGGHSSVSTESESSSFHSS
Sequence of C-C chemokine receptor type 9 (P51686 whole entry): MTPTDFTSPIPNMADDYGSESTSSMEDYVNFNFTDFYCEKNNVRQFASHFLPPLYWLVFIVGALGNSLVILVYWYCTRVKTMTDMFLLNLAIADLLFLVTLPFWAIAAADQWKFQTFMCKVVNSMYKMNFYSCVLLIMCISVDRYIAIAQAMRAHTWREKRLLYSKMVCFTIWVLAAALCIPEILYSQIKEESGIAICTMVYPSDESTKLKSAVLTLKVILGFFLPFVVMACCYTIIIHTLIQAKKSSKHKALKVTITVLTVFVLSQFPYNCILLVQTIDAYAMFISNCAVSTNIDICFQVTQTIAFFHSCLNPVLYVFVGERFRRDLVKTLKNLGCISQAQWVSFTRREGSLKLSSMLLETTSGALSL
Sequence of C-C chemokine receptor type 6 (P51684 whole entry): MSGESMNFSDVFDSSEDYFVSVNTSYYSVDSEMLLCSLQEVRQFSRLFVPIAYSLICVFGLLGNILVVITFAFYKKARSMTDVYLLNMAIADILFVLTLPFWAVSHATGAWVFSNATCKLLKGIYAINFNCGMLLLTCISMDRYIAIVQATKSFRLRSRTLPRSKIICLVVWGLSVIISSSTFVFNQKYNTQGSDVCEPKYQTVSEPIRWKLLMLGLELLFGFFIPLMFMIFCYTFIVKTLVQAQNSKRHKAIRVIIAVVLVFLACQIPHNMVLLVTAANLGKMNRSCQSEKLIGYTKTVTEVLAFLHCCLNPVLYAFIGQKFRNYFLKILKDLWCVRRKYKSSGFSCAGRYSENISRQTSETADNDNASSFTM
Sequence of C-X-C chemokine receptor type 3 (P49682 whole entry): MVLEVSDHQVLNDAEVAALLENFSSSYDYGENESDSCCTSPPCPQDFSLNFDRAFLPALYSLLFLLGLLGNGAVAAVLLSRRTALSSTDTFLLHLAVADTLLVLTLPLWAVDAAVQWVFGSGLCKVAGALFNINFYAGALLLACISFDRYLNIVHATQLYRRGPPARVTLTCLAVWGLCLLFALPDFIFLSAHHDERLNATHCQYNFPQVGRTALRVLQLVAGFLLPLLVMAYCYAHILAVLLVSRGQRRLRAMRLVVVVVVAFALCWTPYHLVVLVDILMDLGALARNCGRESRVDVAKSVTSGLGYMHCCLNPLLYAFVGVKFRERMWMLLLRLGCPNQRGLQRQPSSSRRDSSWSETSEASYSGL

For `CC1=CCC[C@H]1NC(=O)Nc1ccc(Cl)c(S(=O)(=O)[C@@]2(C)CCOC2)c1O`, the CLH [1] was 1.8 mL/min/g, the Papp at 1.5 h, 3 µM [2] was 25.4 ×10⁻⁶ cm/s and the fraction unbound [3] was 0.123. It also gave a fraction unbound [4] of 0.027, an AUC/dose [5] of 651 ng·h/mL/mg/kg and an AUC/dose [6] of 87.7 ng·h/g/mg/kg. For the same molecule, the Kp [7] was 0.14, the Kp uu [8] was 0.63 and the Vd [9] was 2.1 L/kg. For the same molecule, the Tmax [10] was 1 h, the Cmax [11] was 452 ng/mL and the bioavailability [12] was 47%. It also gave a half-life [13] of 3.6 h, an AUC/dose [14] of 2996 ng·h/mL/mg/kg and a Tmax [15] of 1.1 h. The AUC/dose [16] was 2298 ng·h/mL/mg/kg, the bioavailability [17] was 76% and the EC50 [18] was over 10 µM. It also gave an EC50 [19] of over 10 µM, an EC50 [20] of over 10 µM and an EC50 [21] of over 10 µM. For the same molecule, the EC50 [22] was over 10 µM, the EC50 [23] was over 10 µM and the EC50 [24] was over 10 µM. For the same molecule, the IC50 [25] was over 10 µM, the IC50 [26] was over 10 µM and the IC50 [27] was over 10 µM. For the same molecule, the IC50 [28] was over 10 µM, the IC50 [29] was over 10 µM and the IC50 [30] was 3.8 µM. The IC50 [31] was over 10 µM, the IC50 [32] was over 10 µM and the IC50 [33] was over 10 µM. The IC50 [34] was over 10 µM and the IC50 [35] was 0.0059 µM.

From ChEMBL document CHEMBL4033786, “Discovery of Novel 1-Cyclopentenyl-3-phenylureas as Selective, Brain Penetrant, and Orally Bioavailable CXCR2 Antagonists” (J Med Chem, 2018)
